The record followed here is ChEMBL document CHEMBL1240482, “Synthesis and antiproliferative evaluation of certain indeno[1,2-c]quinoline derivatives. Part 2” (J Med Chem, 2010).

As a reminder, the inhibition is the drop in the measured response relative to a control, in per cent. Usually half-life stands for the time in which the quantity being followed falls by half. Read a low half-life as rapid decline. The GI50 is the concentration giving 50% growth inhibition. A high value points to lower sensitivity of the cells. Usually IC50 stands for the midpoint of a concentration-inhibition curve. One may read the clearance as a measure of how efficiently the substance is removed, as volume per time. As a reminder, the Tmax is the time at which the peak concentration occurs. By MRT is commonly meant the average time that molecules of a dose stay in the body.

Series [1] concerns the target T1, DNA topoisomerase 1 (Homo sapiens) (UniProt P11387).
T1 sequence (whole entry): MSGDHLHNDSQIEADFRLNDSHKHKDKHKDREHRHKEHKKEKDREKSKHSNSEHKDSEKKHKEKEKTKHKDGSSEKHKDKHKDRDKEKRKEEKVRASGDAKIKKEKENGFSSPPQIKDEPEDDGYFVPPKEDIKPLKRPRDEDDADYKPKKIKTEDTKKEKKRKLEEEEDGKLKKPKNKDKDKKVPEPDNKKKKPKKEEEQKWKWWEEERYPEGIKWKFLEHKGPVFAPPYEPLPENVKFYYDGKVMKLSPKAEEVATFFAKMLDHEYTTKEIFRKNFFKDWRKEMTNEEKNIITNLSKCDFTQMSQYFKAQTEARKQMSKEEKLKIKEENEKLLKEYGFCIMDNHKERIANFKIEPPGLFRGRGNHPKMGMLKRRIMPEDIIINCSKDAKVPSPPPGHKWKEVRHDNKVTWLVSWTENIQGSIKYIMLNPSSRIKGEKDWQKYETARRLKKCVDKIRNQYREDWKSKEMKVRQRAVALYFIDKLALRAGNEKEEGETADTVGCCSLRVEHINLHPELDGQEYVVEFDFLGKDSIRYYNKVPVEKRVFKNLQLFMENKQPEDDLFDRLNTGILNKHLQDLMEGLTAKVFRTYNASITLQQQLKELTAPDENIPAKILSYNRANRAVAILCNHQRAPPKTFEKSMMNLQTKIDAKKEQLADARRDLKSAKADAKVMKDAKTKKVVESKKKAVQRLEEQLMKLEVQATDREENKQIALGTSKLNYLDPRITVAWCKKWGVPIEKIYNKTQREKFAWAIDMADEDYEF
As to the kind of experiment: Inhibition of human topoisomerase 1 assessed as decrease in pBR322 mobility on agarose gel at 10 uM by electrophoresis. An outline of the steps:
(§1)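 Enzyme preincubated with compound before DNA addition; reaction run 30 min at 37 °C and stopped with SDS. Products resolved on 1% agarose, stained with ethidium bromide, quantified by densitometry.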

Series [2] relates to Detroit 551. As to the kind of experiment: Selectivity index, ratio of IC50 for human Detroit 551 cells to IC50 for human SKHep cells. Format: functional.
Series [3] relates to Detroit 551. Put plainly: Selectivity index, ratio of IC50 for human Detroit 551 cells to IC50 for human A549 cells. Type of series: functional.
Series [4] is described as follows: Half life in CD1 mouse at 2 mg/ kg, iv. Type of series: ADME, organism-based. Details: dose 2 mg/ kg, route intravenous. The following applies: in vivo. An outline of the steps:
(§2)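 Fasted male CD-1 (Crl.) mice, 22-24 g; single tail-vein bolus of 2.0 mg/kg in PEG400/ethanol/water (30/5/65), 10 mL/kg. Cardiac-puncture blood into K-EDTA at 0-27 h, three mice per time point; plasma analysed by LC-MS/MS after acetonitrile precipitation. Parameters calculated from mean plasma concentrations.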

Series [5] is described as follows: Cytotoxicity against human SKHep cells after 48 hrs by MTT assay. Type of series: functional. An outline of the steps:
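Cells grown in DMEM with 10% FBS at 37 °C and 5% CO2, seeded at 5 × 10^3 per well and allowed 24 h before drug. Serial dilutions from DMSO stocks applied for 48 h. MTT (2 mg/mL in PBS) added for 2 h, formazan dissolved in DMSO, absorbance read at 570 nm. GI50 interpolated by linear regression from at least three points in the 20-80% range; three independent experiments.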
(Formazan colour is commonly taken as a measure of viable cells.)

A short description of series [6]: Inhibition of human topoisomerase 2 assessed as decrease in pBR322 mobility on agarose gel by electrophoresis. An outline of the steps: as §1
Series [7] in a line: Clearance in CD1 mouse at 2 mg/ kg, iv. Type of series: ADME, organism-based. Further details: dose 2 mg/ kg, route intravenous. Particulars: in vivo. The procedure, abridged:
as §2

For series [8], the system named is Mus musculus. Put plainly: Toxicity to BALB/c mouse assessed as change in glutamic oxalacetic transaminase at 20 mg/kg, iv. Type of series: organism-based. Details: dose 20 mg/kg, route intravenous. Particulars: in vivo. The procedure, abridged:
(§3)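 BALB/c mice, 3 per group, randomized by body weight (stratified). Dosed iv via tail vein at 10, 20 or 40 mg/kg in PEG 400/ethanol/water (20/20/60), once every 3 days for 2 weeks; solvent controls. Weighed throughout. After a 24 h fast, heart blood was drawn under ether; GOT, GPT, BUN and creatinine were measured on an analyzer. Liver and kidney taken for H&E.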

Series [9] in a line: Tmax in CD1 mouse at 20 mg/ kg, po. Type of series: ADME, organism-based. Further details: dose 20 mg/ kg, route oral. The following applies: in vivo. The procedure, abridged: (§4)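 Male CD-1 (Crl.) mice, 22-24 g, fasted 4 h before dosing; single oral gavage of 20 mg/kg as a suspension in 0.5% methylcellulose/water, 10 mL/kg. Cardiac-puncture plasma (K-EDTA) taken predose to 27 h, three mice per time point; LC-MS/MS quantification.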

Series [10] is described as follows: Half life in CD1 mouse at 20 mg/ kg, po. Format: ADME, organism-based. The following applies: in vivo. Details: dose 20 mg/ kg, route oral. An outline of the steps:
as §4

Series [11] is described as follows: Mean retention time in CD1 mouse at 2 mg/ kg, iv. Format: ADME, organism-based. The following applies: in vivo. Further details: dose 2 mg/ kg, route intravenous. An outline of the steps:
as §2

The nature of series [12]: Cell cycle arrest in human BT-483 cells assessed as accumulation at sub-G1 phase at 1 uM after 24 hrs by flow cytometry. Format: functional, cell-based. The procedure, abridged:
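BT483 cells exposed to 0, 1, 3 or 10 μM for 24 h, then stained with propidium iodide and analysed for DNA content by flow cytometry. The subdiploid (sub-G1) peak, expressed as a percentage of the whole population, is scored as apoptotic.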
On the technique in general: A flow cytometer gives signals particle by particle.

For the next series, the species on record is Homo sapiens. As to the kind of experiment: Inhibition of human topoisomerase 2 assessed as decrease in pBR322 mobility on agarose gel at 10 uM by electrophoresis. An outline of the steps:
as §1

Another series has as its target T2, DNA topoisomerase 1 (Homo sapiens, UniProt P11387).
T2 sequence (P11387 whole entry): T1 sequence (whole entry)
As to the kind of experiment: Inhibition of human topoisomerase 1 assessed as decrease in pBR322 mobility on agarose gel by electrophoresis. The procedure, abridged: as §1

In series [13] the test system is Mus musculus. As to the kind of experiment: Toxicity to BALB/c mouse assessed as change in blood urea nitrogen at 20 mg/kg, iv. Format: organism-based. Details: dose 20 mg/kg, route intravenous. Particulars: in vivo. An outline of the steps:
as §3

As to `COc1ccc2c(c1)/C(=N\OCCN1CCCC1)c1c-2c(O)nc2ccccc12`, the inhibition in series [1] came out at 71%; in the series listed under Homo sapiens, 60%. Moreover, the RatioGI50 turned out to be 10.03 in the series on Detroit 551 [2] and 13.98 in the series with Detroit 551 [3]. Besides, the half-life in [4] is 90 min; in series [10], 132 min. Moreover, the concentration for 50% growth inhibition (GI50) in series [5] came out at 1240 nM. In addition, the figures for the IC50 (in series [6]; at DNA topoisomerase 1) were 8.26 µM and 3.76 µM, respectively. This molecule gave a clearance in series [7] of 193 mL/min/kg. The Activity entry in the series on Mus musculus [8] is “Non-toxic”; in series [12], 43%; in the series on Mus musculus [13], “Non-toxic”. Also, the time to peak (Tmax) in [9] came to 1 h. The MRT in series [11] was 1.1 h.
